Test results as given in ChEMBL document CHEMBL4387780, “Molecular and cellular studies evaluating a potent 2-cyanoindolizine catechol diether NNRTI targeting wildtype and Y181C mutant HIV-1 reverse transcriptase” (Bioorg Med Chem Lett, 2019).
In brackets after ≈: the same amount, converted by molar mass.

Experiments:
[1] = Solubility of the compound in water at pH 7; format: physicochemical
[2] = Cytotoxicity against human MT2 cells infected with HIV1 NL4-3 harboring Y181C mutant measured 48 hrs by MTT assay; format: cell-based
[3] = target: Human immunodeficiency virus type 1 reverse transcriptase (Human immunodeficiency virus 1, UniProt Q72547, Y181C); experiment: Inhibition of recombinant HIV1 reverse transcriptase p66/p51 Y181C mutant expressed in Escherichia coli BL21 (DE3) pLysS cells preincubated followed by primer/template addition and measured after 30 mins by picogreen dye-based fluorescence assay
Procedure, shortened: (§1)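 RT pre-incubated with inhibitor at increasing concentrations to allow binding. Reaction started by adding substrate and co-substrates, run 30 min at 10 nM active-site RT, then quenched with EDTA. dsDNA product read as RFU with PicoGreen dye. Each concentration in triplicate, with a pre-quenched negative control. IC50 from a quadratic inhibition curve fit.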

[4] = Cytotoxicity against human MT2 cells infected with wild-type HIV1 NL4-3 measured 48 hrs by MTT assay; format: cell-based
[5] = tested on: Human immunodeficiency virus 1; experiment: Antiviral activity against HIV1 NL4-3 harboring Y181C mutant infected in human MT2 cells measured 5 days post-infection by MTT assay
[6] = tested on: Human immunodeficiency virus 1; experiment: Antiviral activity against wild-type HIV1 NL4-3 infected in human MT2 cells measured 5 days post-infection by MTT assay; details: for EC50: Human immunodeficiency virus 1, NL4-3, MT2, 5 days
[7] = target: Human immunodeficiency virus type 1 reverse transcriptase (Human immunodeficiency virus 1, UniProt Q72547); experiment: Inhibition of recombinant HIV1 reverse transcriptase p66/p51 expressed in Escherichia coli BL21 (DE3) pLysS cells preincubated followed by primer/template addition and measured after 30 mins by picogreen dye-based fluorescence assay; procedure, shortened: as §1
[8] = Human immunodeficiency virus 1, NL4-3, MT2, 5 days, read-out: EC50

| SMILES | solubility [1] [µg/mL] | CC50 at 48 h [2] [nM] | IC50 [3] [nM] | CC50 at 48 h [4] [nM] | Activity [5] | EC50 [5, 8] [nM] | Activity [6] | EC50 [6] [nM] | IC50 [7] [nM] | EC50 [5] |
| --- | --- | --- | --- | --- | --- | --- | --- | --- | --- | --- |
| Cc1cc(C#N)cc(C)c1Oc1nc(Nc2ccc(C#N)cc2)nc(N)c1Br [ETRAVIRINE] | < 1 | – | – | – | – | – | – | – | – | – |
| N#Cc1cc2c(Oc3ccc(F)cc3OCCn3ccc(=O)[nH]c3=O)cc(F)cn2c1 | 43.8 (≈ 103 µM) | 55000 | 5.5 | 90000 | Dose-dependent effect | 3.2 | Dose-dependent effect | 4.7 | 4.5 | – |
| Cc1cc(/C=C/C#N)cc(C)c1Nc1ccnc(Nc2ccc(C#N)cc2)n1 [RILPIVIRINE] | – | – | – | 8000 | – | […] | – | – | – | – |
| Cc1ccnc2c1NC(=O)c1cccnc1N2C1CC1 [NEVIRAPINE] | – | – | – | > 100000 | – | – | – | 300 | – | Not Active |
